The M2OR odorant receptor database
Where a chain is given by its changes, count along the chain named.
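Further: active if original authors judged signal statistically different from baseline.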

What follows are molecules tested on T1, OR2T3 R298C. Conditions: stereoisomer not certain.
T1 sequence (whole entry): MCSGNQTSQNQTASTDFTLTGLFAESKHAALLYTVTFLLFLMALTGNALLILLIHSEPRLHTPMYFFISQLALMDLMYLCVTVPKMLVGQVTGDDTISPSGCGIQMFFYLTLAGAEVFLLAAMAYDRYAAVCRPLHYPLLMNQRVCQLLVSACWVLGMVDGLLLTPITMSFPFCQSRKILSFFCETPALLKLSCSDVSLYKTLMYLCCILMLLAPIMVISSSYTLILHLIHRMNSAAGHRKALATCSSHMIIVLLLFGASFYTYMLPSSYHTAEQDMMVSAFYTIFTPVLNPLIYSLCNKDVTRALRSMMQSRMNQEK
Outline: (§1)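 Each receptor–molecule pair is labelled responsive or non-responsive (inactive) according to whether the original authors judged the measured signal statistically different from baseline. The data were taken from the main text and supplementary material of published papers and checked for typos and inconsistencies. Assay methods differed by source, with transient luciferase assays in mammalian cell lines being common.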
For CCC1OC(=O)C(O)=C1C (configuration not stated), the “odorant receptor agonist call” value was “inactive”. In the case of CCC1OC(C)=C(O)C1=O (configuration not stated), the “odorant receptor agonist call” value is reported as “inactive”. In the case of CC1=C(O)C(=O)C(C)O1 (configuration not stated), the “odorant receptor agonist call” value is reported as “inactive”. CCCCCCC=CCCC=O was tested, and the “odorant receptor agonist call” value was “inactive”. For Cc1cnc(C)c(C)n1, the “odorant receptor agonist call” value was “inactive”. For CC1=C(O)C(=O)OC1C (configuration not stated), the “odorant receptor agonist call” value was “inactive”. CC1=NC(C)C(C)S1 (configuration not stated) was tested, and the “odorant receptor agonist call” value was “inactive”. For CCCC(S)CCOC(C)=O (configuration not stated), the “odorant receptor agonist call” value was “inactive”.

Each molecule was assayed on T2, OR2T3 Y109H. Conditions: stereoisomer not certain.
T2 sequence (whole entry): T1 sequence (whole entry) with Y109H, C298R
Outline: as §1
With CCC1OC(=O)C(O)=C1C (configuration not stated) the “odorant receptor agonist call” value was “inactive”. CCC1OC(C)=C(O)C1=O (configuration not stated) was tested, and the “odorant receptor agonist call” value was “inactive”. For CC1=C(O)C(=O)C(C)O1 (configuration not stated), the “odorant receptor agonist call” value was “inactive”. For CCCCCCC=CCCC=O, the “odorant receptor agonist call” value was “inactive”. For Cc1cnc(C)c(C)n1, the “odorant receptor agonist call” value was “inactive”. For CC1=C(O)C(=O)OC1C (configuration not stated), the “odorant receptor agonist call” value was “inactive”. In the case of CC1=NC(C)C(C)S1 (configuration not stated), the “odorant receptor agonist call” value is reported as “inactive”. With CCCC(S)CCOC(C)=O (configuration not stated) the “odorant receptor agonist call” value was “inactive”.

These molecules were tested against T3, OR2T33 (Homo sapiens) (UniProt Q8NG76). Conditions: stereoisomer not certain.
T3 sequence (whole entry): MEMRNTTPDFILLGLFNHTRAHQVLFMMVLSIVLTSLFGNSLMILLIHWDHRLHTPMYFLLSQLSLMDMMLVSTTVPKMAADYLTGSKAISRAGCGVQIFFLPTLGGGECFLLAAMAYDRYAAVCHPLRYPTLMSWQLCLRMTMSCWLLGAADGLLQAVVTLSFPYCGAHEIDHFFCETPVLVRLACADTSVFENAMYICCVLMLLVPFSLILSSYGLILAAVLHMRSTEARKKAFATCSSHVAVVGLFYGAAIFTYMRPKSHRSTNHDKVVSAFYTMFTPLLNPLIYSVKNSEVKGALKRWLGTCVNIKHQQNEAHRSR
Outline: as §1
In the case of CCC1OC(=O)C(O)=C1C (configuration not stated), the “odorant receptor agonist call” value is reported as “inactive”. In the case of CCC1OC(C)=C(O)C1=O (configuration not stated), the “odorant receptor agonist call” value is reported as “inactive”. In the case of CC1=C(O)C(=O)C(C)O1 (configuration not stated), the “odorant receptor agonist call” value is reported as “inactive”. In the case of CCCCCCC=CCCC=O, the “odorant receptor agonist call” value is reported as “inactive”. In the case of Cc1cnc(C)c(C)n1, the “odorant receptor agonist call” value is reported as “inactive”. CCCCCC(S)C(C)CO (configuration not stated) was tested, and the “odorant receptor agonist call” value was “inactive”. CC1=C(O)C(=O)OC1C (configuration not stated) was tested, and the “odorant receptor agonist call” value was “inactive”. CCCCC(S)C(C)CO (configuration not stated) was tested, and the “odorant receptor agonist call” value was “inactive”. With CC1=NC(C)C(C)S1 (configuration not stated) the “odorant receptor agonist call” value was “inactive”. CCC(S)C(C)CO (configuration not stated) was tested, and the “odorant receptor agonist call” value was “inactive”. CC1CCCCCCCCCCCCC(=O)C1 (configuration not stated) was tested, and the “odorant receptor agonist call” value was “inactive”. For CC(=O)c1c(C)c([N+](=O)[O-])c(C(C)(C)C)c([N+](=O)[O-])c1C, the “odorant receptor agonist call” value was “inactive”. With CCCCCC(=O)C(C)C(C)=O (configuration not stated) the “odorant receptor agonist call” value was “inactive”. With CC(CO)CS (configuration not stated) the “odorant receptor agonist call” value was “inactive”. With CCCC(S)CCOC(C)=O (configuration not stated) the “odorant receptor agonist call” value was “inactive”.

What follows are molecules tested against T4, OR2T34 (Homo sapiens) (UniProt Q8NGX1). Conditions: stereoisomer not certain.
T4 sequence (whole entry): T1 sequence (whole entry) with Y109H, T202M, M204T, A214T, H239R, P267R, C298R
Outline: as §1
CCCCC1CCC(=O)O1 (configuration not stated) was tested, and the “odorant receptor agonist call” value was “inactive”. With CCC1OC(=O)C(O)=C1C (configuration not stated) the “odorant receptor agonist call” value was “inactive”. In the case of COc1ccc(C)cc1, the “odorant receptor agonist call” value is reported as “inactive”. CCC1OC(C)=C(O)C1=O (configuration not stated) was tested, and the “odorant receptor agonist call” value was “inactive”. For CCC(=O)C=CC1C(C)=CCCC1(C)C (configuration not stated), the “odorant receptor agonist call” value was “inactive”. For CC1=C(O)C(=O)C(C)O1 (configuration not stated), the “odorant receptor agonist call” value was “inactive”. In the case of C=CCOC(=O)COCCC(C)C, the “odorant receptor agonist call” value is reported as “inactive”. Cc1occc(=O)c1OC(=O)C(C)C was tested, and the “odorant receptor agonist call” value was “inactive”. For CCCCCCC=CCCC=O, the “odorant receptor agonist call” value was “inactive”. For CC(C)=CCCC(C)=CCO, the “odorant receptor agonist call” value was “inactive”. With Cc1cnc(C)c(C)n1 the “odorant receptor agonist call” value was “inactive”. For CCCCCC(S)C(C)CO (configuration not stated), the “odorant receptor agonist call” value was “inactive”. In the case of C=CC(C)(CCC=C(C)C)OC(C)=O (configuration not stated), the “odorant receptor agonist call” value is reported as “inactive”. For CCC=C(C)C(O)CCCCC (configuration not stated), the “odorant receptor agonist call” value was “inactive”. CC1=C(O)C(=O)OC1C (configuration not stated) was tested, and the “odorant receptor agonist call” value was “inactive”. In the case of CCCCCC1COCCC1OC(C)=O (configuration not stated), the “odorant receptor agonist call” value is reported as “inactive”. With CC(C)=CCCC(C)CC=O (configuration not stated) the “odorant receptor agonist call” value was “inactive”. In the case of OCc1ccccc1, the “odorant receptor agonist call” value is reported as “inactive”. With COC1CC2CC1C1CC(C=O)CC21 (configuration not stated) the “odorant receptor agonist call” value was “inactive”. For CCCCC(S)C(C)CO (configuration not stated), the “odorant receptor agonist call” value was “inactive”. In the case of CC(C)CCCC(C)(C)O, the “odorant receptor agonist call” value is reported as “inactive”. In the case of CC1=NC(C)C(C)S1 (configuration not stated), the “odorant receptor agonist call” value is reported as “inactive”. With CC(CC=O)c1ccc(C(C)(C)C)cc1 (configuration not stated) the “odorant receptor agonist call” value was “inactive”. In the case of CC(C)(C)C1CCCCC1OCCCCO (configuration not stated), the “odorant receptor agonist call” value is reported as “inactive”. With Cc1ccc(C(C)C)cc1O the “odorant receptor agonist call” value was “inactive”. CCC(S)C(C)CO (configuration not stated) was tested, and the “odorant receptor agonist call” value was “inactive”. In the case of CC(=O)OCc1ccccc1, the “odorant receptor agonist call” value is reported as “inactive”. With CC1CCCCCCCCCCCCC(=O)C1 (configuration not stated) the “odorant receptor agonist call” value was “inactive”. With CCCC(C)C(=O)OCC (configuration not stated) the “odorant receptor agonist call” value was “inactive”. In the case of CC(=O)c1c(C)c([N+](=O)[O-])c(C(C)(C)C)c([N+](=O)[O-])c1C, the “odorant receptor agonist call” value is reported as “inactive”. CCCCCC(=O)C(C)C(C)=O (configuration not stated) was tested, and the “odorant receptor agonist call” value was “inactive”. With CC1CC(C)(c2ccccc2)CO1 (configuration not stated) the “odorant receptor agonist call” value was “inactive”. With CC1=CCC2CC1C2(C)C (configuration not stated) the “odorant receptor agonist call” value was “inactive”. For CC=CC(=O)C1C(C)=CCCC1(C)C (configuration not stated), the “odorant receptor agonist call” value was “active”. With CC(CO)CS (configuration not stated) the “odorant receptor agonist call” value was “inactive”. CCCCCC1C(=O)CCC1CC(=O)OC (configuration not stated) was tested, and the “odorant receptor agonist call” value was “inactive”. For C=CC(C)(O)CCC=C(C)CCC=C(C)C (configuration not stated), the “odorant receptor agonist call” value was “inactive”. In the case of CCCC(S)CCOC(C)=O (configuration not stated), the “odorant receptor agonist call” value is reported as “inactive”. CC(=O)C=CC1=C(C)CCCC1(C)C was tested, and the “odorant receptor agonist call” value was “inactive”.

Each molecule was assayed against T5, OR2T35 (Homo sapiens) (UniProt Q8NGX2). Conditions: stereoisomer not certain.
T5 sequence (whole entry): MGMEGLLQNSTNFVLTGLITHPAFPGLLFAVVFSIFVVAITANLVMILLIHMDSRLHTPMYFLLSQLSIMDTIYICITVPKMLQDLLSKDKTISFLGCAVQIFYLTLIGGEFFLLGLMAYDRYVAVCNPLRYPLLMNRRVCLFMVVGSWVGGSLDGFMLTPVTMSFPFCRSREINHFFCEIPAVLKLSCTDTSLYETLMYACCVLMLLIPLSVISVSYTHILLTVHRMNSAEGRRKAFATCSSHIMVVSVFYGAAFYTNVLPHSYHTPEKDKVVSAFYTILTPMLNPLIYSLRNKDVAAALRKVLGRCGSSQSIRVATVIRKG
Outline: as §1
For CCC1OC(=O)C(O)=C1C (configuration not stated), the “odorant receptor agonist call” value was “inactive”. With CCC1OC(C)=C(O)C1=O (configuration not stated) the “odorant receptor agonist call” value was “inactive”. With CC1=C(O)C(=O)C(C)O1 (configuration not stated) the “odorant receptor agonist call” value was “inactive”. For CCCCCCC=CCCC=O, the “odorant receptor agonist call” value was “inactive”. For Cc1cnc(C)c(C)n1, the “odorant receptor agonist call” value was “inactive”. CCCCCC(S)C(C)CO (configuration not stated) was tested, and the “odorant receptor agonist call” value was “inactive”. In the case of CC1=C(O)C(=O)OC1C (configuration not stated), the “odorant receptor agonist call” value is reported as “inactive”. In the case of CCCCC(S)C(C)CO (configuration not stated), the “odorant receptor agonist call” value is reported as “inactive”. For CC1=NC(C)C(C)S1 (configuration not stated), the “odorant receptor agonist call” value was “inactive”. With CCC(S)C(C)CO (configuration not stated) the “odorant receptor agonist call” value was “inactive”. With CC1CCCCCCCCCCCCC(=O)C1 (configuration not stated) the “odorant receptor agonist call” value was “inactive”. For CC(=O)c1c(C)c([N+](=O)[O-])c(C(C)(C)C)c([N+](=O)[O-])c1C, the “odorant receptor agonist call” value was “inactive”. In the case of CCCCCC(=O)C(C)C(C)=O (configuration not stated), the “odorant receptor agonist call” value is reported as “inactive”. CC(CO)CS (configuration not stated) was tested, and the “odorant receptor agonist call” value was “inactive”. With CCCC(S)CCOC(C)=O (configuration not stated) the “odorant receptor agonist call” value was “inactive”.

The molecules below were run against T6, OR2T4 (Homo sapiens) (UniProt Q8NH00). Conditions: stereoisomer not certain.
T6 sequence (whole entry): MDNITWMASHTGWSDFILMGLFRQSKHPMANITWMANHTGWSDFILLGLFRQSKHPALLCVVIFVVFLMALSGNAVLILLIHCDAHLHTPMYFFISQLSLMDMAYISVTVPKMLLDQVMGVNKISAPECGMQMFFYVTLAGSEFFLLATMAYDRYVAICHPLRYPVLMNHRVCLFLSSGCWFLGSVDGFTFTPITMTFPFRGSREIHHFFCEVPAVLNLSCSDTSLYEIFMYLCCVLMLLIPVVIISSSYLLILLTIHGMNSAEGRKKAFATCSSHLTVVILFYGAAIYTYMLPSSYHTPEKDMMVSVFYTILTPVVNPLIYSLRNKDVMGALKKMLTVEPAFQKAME
Outline: as §1
In the case of CCC1OC(=O)C(O)=C1C (configuration not stated), the “odorant receptor agonist call” value is reported as “inactive”. CCC1OC(C)=C(O)C1=O (configuration not stated) was tested, and the “odorant receptor agonist call” value was “inactive”. With CC1=C(O)C(=O)C(C)O1 (configuration not stated) the “odorant receptor agonist call” value was “inactive”. In the case of CCCCCCC=CCCC=O, the “odorant receptor agonist call” value is reported as “inactive”. In the case of CC(C)=CCCC(C)=CCO, the “odorant receptor agonist call” value is reported as “inactive”. With Cc1cnc(C)c(C)n1 the “odorant receptor agonist call” value was “inactive”. In the case of CCCCCC(S)C(C)CO (configuration not stated), the “odorant receptor agonist call” value is reported as “inactive”. With CC1=C(O)C(=O)OC1C (configuration not stated) the “odorant receptor agonist call” value was “inactive”. With CCCCC(S)C(C)CO (configuration not stated) the “odorant receptor agonist call” value was “inactive”. With CC1=NC(C)C(C)S1 (configuration not stated) the “odorant receptor agonist call” value was “inactive”. CCC(S)C(C)CO (configuration not stated) was tested, and the “odorant receptor agonist call” value was “inactive”. For CC1CCCCCCCCCCCCC(=O)C1 (configuration not stated), the “odorant receptor agonist call” value was “inactive”. CC(=O)c1c(C)c([N+](=O)[O-])c(C(C)(C)C)c([N+](=O)[O-])c1C was tested, and the “odorant receptor agonist call” value was “inactive”. In the case of CCCCCC(=O)C(C)C(C)=O (configuration not stated), the “odorant receptor agonist call” value is reported as “inactive”. CC1=CCC2CC1C2(C)C (configuration not stated) was tested, and the “odorant receptor agonist call” value was “active”. In the case of CC(CO)CS (configuration not stated), the “odorant receptor agonist call” value is reported as “inactive”. CCCC(S)CCOC(C)=O (configuration not stated) was tested, and the “odorant receptor agonist call” value was “inactive”.
